ChEMBL document CHEMBL1135767, “Synthesis and initial evaluation for in vivo chelation of Pu(IV) of a mixed octadentate spermine-based ligand containing 4-carbamoyl-3-hydroxy-1-methyl-2(1H)-pyridinone and 6-carbamoyl-1-hydroxy-2(1H)-pyridinone” (2002)
Several values for one entry are separate records, joined by “and”; a condition that tells them apart may be missing. Equal entries are not always repeated.

Key:
Mus musculus [1] = assay: Removal of [238Pu] (i.v.) from mice by ligand injected 30 uM/kg intraperitoneally at 1 hr from skeleton; assay type: functional
How it was run: (§1)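 238Pu(IV) citrate given iv to mice; ligand 30 µmol/kg (in 0.14 M NaCl, pH 7.4, volume scaled to body weight) injected ip at 1 h; killed at 24 h. Five mice per cage, excreta pooled per cage, chow from 4 h. Tissue and excreta Pu were counted by liquid scintillation alpha counting and given as %ID normalized to 100% recovery, mean ± SD.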

Mus musculus [2] = assay: Removal of [238Pu] (i.v.) from mice by ligand injected 30 uM/kg intraperitoneally at 1 hr from whole body; assay type: functional; how it was run: as §1
Mus musculus [3] = assay: Removal of [238Pu] (i.v.) from mice by ligand injected 30 uM/kg orally at 3 min fasted after iv injection from feces and GI contents; assay type: functional
How it was run: (§2)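 Mice fasted 16 h got iv 238Pu(IV) citrate, then ligand 30 µmol/kg by gastric tube at 3 min (HOPO in 0.14 M NaCl, pH 7.4; weight-adjusted volume). Chow was given at 4 h and the mice were killed at 24 h. Tissues and pooled per-cage excreta were liquid-scintillation alpha-counted and expressed as %ID normalized to 100% recovery.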

Mus musculus [4] = assay: Removal of [238Pu] (i.v.) from mice by ligand injected 30 uM/kg ip at 1 hr from feces and GI contents; assay type: functional
How it was run: (§3)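 Mice received iv 238Pu(IV) citrate, then ip ligand (30 µmol/kg, 0.14 M NaCl pH 7.4) at 1 h. Feces plus GI contents were collected to 24 h kill, pooled per five-mouse cage and alpha-counted by liquid scintillation. Values are %ID normalized to total recovery. SD applies only to multiply replicated groups.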

Mus musculus [5] = assay: Removal of [238Pu] (i.v.) from mice by ligand injected 30 uM/kg intraperitoneally at 1 hr from kidneys; assay type: functional, Kidney; how it was run: as §1
Mus musculus [6] = assay: Removal of [238Pu] (i.v.) from mice by ligand injected 30 uM/kg orally at 3 min fasted after iv injection from soft tissue; assay type: functional; how it was run: as §2
Mus musculus [7] = assay: Removal of [238Pu] (i.v.) from mice by ligand injected 30 uM/kg orally at 3 min normally fed after iv injection from soft tissue; assay type: functional
How it was run: (§4)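 Normally fed mice got iv 238Pu(IV) citrate, then ligand 30 µmol/kg by gastric tube at 3 min, in 0.14 M NaCl pH 7.4 with weight-adjusted volume. The mice were killed at 24 h, with five per cage and excreta pooled per cage. Pu was counted by liquid scintillation alpha counting and reported as %ID normalized to 100% recovery.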

Mus musculus [8] = assay: Removal of [238Pu] (i.v.) from mice by ligand injected 30 uM/kg orally at 3 min fasted after iv injection from skeleton; assay type: functional; how it was run: as §2
Mus musculus [9] = assay: Removal of [238Pu] (i.v.) from mice by ligand injected orally at 3 min normally fed after iv injection from skeleton; assay type: functional; how it was run: as §4
Mus musculus [10] = assay: Removal of [238Pu] (i.v.) from mice by ligand injected 30 umol/kg intraperitoneally at 1 hr from skeleton; assay type: functional; how it was run: as §1
Mus musculus [11] = assay: Removal of [238Pu] (i.v.) from mice by ligand injected 30 uM/kg orally at 3 min normally fed after iv injection from feces and GI contents; assay type: functional; how it was run: as §4
Mus musculus [12] = assay: Removal of [238Pu] (i.v.) from mice by ligand injected 30 uM/kg orally at 3 min normally fed after iv injection from liver tissue; assay type: functional; how it was run: as §4
Mus musculus [13] = assay: Removal of [238Pu] (i.v.) from mice by ligand injected 30 uM/kg at 3 min normally fed after iv injection from urine excretia; assay type: functional; how it was run: as §4
Mus musculus [14] = assay: Removal of [238Pu] (i.v.) from mice by ligand injected 30 uM/kg orally at 3 min normally fed after iv injection from kidneys; assay type: functional, Kidney; how it was run: as §4
Mus musculus [15] = assay: Removal of [238Pu] (i.v.) from mice by ligand injected 30 uM/kg ip at 1 hr and orally at 3 min after iv injection from kidneys; assay type: functional, Kidney
How it was run: (§5)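 Kidney Pu (%ID) at 24 h after iv 238Pu(IV) citrate was measured in mice given ligand 30 µmol/kg by one of two routes: ip at 1 h, or by gastric tube at 3 min to 16 h-fasted or normally fed mice. Kidneys were alpha-counted by liquid scintillation, and data were normalized to 100% recovery.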

Mus musculus [16] = assay: Removal of [238Pu] (i.v.) from mice by ligand injected 30 uM/kg intraperitoneally at 1 hr from liver tissue; assay type: functional; how it was run: as §1
Mus musculus [17] = assay: Removal of [238Pu] (i.v.) from mice by ligand injected 30 uM/kg orally at 3 min fasted after iv injection from whole body; assay type: functional; how it was run: as §2
Mus musculus [18] = assay: Removal of [238Pu] (i.v.) from mice by ligand injected 30 uM/kg orally at 3 min fasted after iv injection from urine excretia; assay type: functional; how it was run: as §2
Mus musculus [19] = assay: Removal of [238Pu] (i.v.) from mice by ligand injected 30 uM/kg intraperitoneally at 1 hr from urine excretia; assay type: functional; how it was run: as §1
Mus musculus [20] = assay: Removal of [238Pu] (i.v.) from mice by ligand injected 30 uM/kg orally at 3 min fasted after iv injection from liver tissue; assay type: functional; how it was run: as §2
Mus musculus [21] = assay: Removal of [238Pu] (i.v.) from mice by ligand injected 30 uM/kg orally at 3 min normally fed after iv injection from whole body; assay type: functional; how it was run: as §4
Mus musculus [22] = assay: Removal of [238Pu] (i.v.) from mice by ligand injected 30 uM/kg intraperitoneally at 1 hr from soft tissue; assay type: functional; how it was run: as §1
Mus musculus [23] = assay: Removal of [238Pu] (i.v.) from mice by ligand injected 30 uM/Kg orally at 3 min fasted after iv injection from whole body; assay type: functional; how it was run: as §2
Mus musculus [24] = assay: Removal of [238Pu] (i.v.) from mice by ligand injected 30 uM/Kg ip at 1 hr from feces and GI contents; assay type: functional; how it was run: as §3
Mus musculus [25] = assay: Removal of [238Pu] (i.v.) from mice by ligand injected 30 uM/Kg orally at 3 min fasted after iv injection from urine excretia; assay type: functional; how it was run: as §2
Mus musculus [26] = assay: Removal of [238Pu] (i.v.) from mice by ligand injected 30 uM/Kg intraperitoneally at 1 hr from whole body; assay type: functional; how it was run: as §1
Mus musculus [27] = assay: Removal of [238Pu] (i.v.) from mice by ligand injected 30 uM/Kg intraperitoneally at 1 hr from skeleton; assay type: functional; how it was run: as §1
Mus musculus [28] = assay: Removal of [238Pu] (i.v.) from mice by ligand injected 30 uM/Kg orally at 3 min fasted after iv injection from soft tissue; assay type: functional; how it was run: as §2
Mus musculus [29] = assay: Removal of [238Pu] (i.v.) from mice by ligand injected 30 uM/Kg intraperitoneally at 1 hr from liver tissue; assay type: functional; how it was run: as §1
Mus musculus [30] = assay: Removal of [238Pu] (i.v.) from mice by ligand injected 30 uM/Kg ip at 1 hr and orally at 3 min after iv injection from kidneys; assay type: functional, Kidney; how it was run: as §5
Mus musculus [31] = assay: Removal of [238Pu] (i.v.) from mice by ligand injected 30 uM/Kg orally at 3 min fasted after iv injection from feces and GI contents; assay type: functional; how it was run: as §2
Mus musculus [32] = assay: Removal of [238Pu] (i.v.) from mice by ligand injected 30 uM/Kg intraperitoneally at 1 hr from urine excretia; assay type: functional; how it was run: as §1
Mus musculus [33] = assay: Removal of [238Pu] (i.v.) from mice by ligand injected 30 uM/Kg intraperitoneally at 1 hr from soft tissue; assay type: functional; how it was run: as §1
Mus musculus [34] = assay: Removal of [238Pu] (i.v.) from mice by ligand injected 30 uM/Kg orally at 3 min fasted after iv injection from liver tissue; assay type: functional; how it was run: as §2
Mus musculus [35] = assay: Removal of [238Pu] (i.v.) from mice by ligand injected 30 uM/Kg orally at 3 min fasted after iv injection from skeleton; assay type: functional; how it was run: as §2
Mus musculus [36] = assay: Removal of [238Pu] (i.v.) from mice by ligand injected 30 uM/Kg intraperitoneally at 1 hr from kidneys; assay type: functional, Kidney; how it was run: as §1

SMILES | ID (Mus musculus [1]) | ID (Mus musculus [2]) | ID (Mus musculus [3]) | ID (Mus musculus [4]) | ID (Mus musculus [5]) | ID (Mus musculus [6]) | ID (Mus musculus [7]) | ID (Mus musculus [8]) | ID (Mus musculus [9]) | ID (Mus musculus [11]) | ID (Mus musculus [12]) | ID (Mus musculus [13]) | ID (Mus musculus [14]) | ID (Mus musculus [15]) | ID (Mus musculus [16]) | ID (Mus musculus [17]) | ID (Mus musculus [18]) | ID (Mus musculus [19]) | ID (Mus musculus [20]) | ID (Mus musculus [21]) | further results
O=C(NCCCN(CCCCN(CCCNC(=O)c1cccc(=O)n1O)C(=O)c1cccc(=O)n1O)C(=O)c1cccc(=O)n1O)c1cccc(=O)n1O | 8% | 18% and 14% | 51% and 60% | 57% and 65% | 0.2% and 0.1% | 1.3% and 1.1% | 1.5% | 12% and 8% | 8.8% | 57% | 5.9% | 27% | 0.2% | 0.1% | 8.9% and 5.4% | 24% and 14% | 26% | 25% and 21% | 11% and 4.2% | 16% | ID (Mus musculus [10]): 7.5%; ID (Mus musculus [22]): 1.6% and 0.8%
O=C([O-])CN(CCN(CC(=O)[O-])CC(=O)[O-])CCN(CC(=O)[O-])CC(=O)[O-].[Ca+2].[Na+].[Na+].[Na+] [PENTETATE CALCIUM TRISODIUM] | – | – | – | – | – | – | – | – | – | – | – | – | – | – | – | – | – | – | – | – | ID (Mus musculus [23]): 79%; ID (Mus musculus [24]): 8.4%; ID (Mus musculus [25]): 15%; ID (Mus musculus [26]): 37%; ID (Mus musculus [27]): 14%; ID (Mus musculus [28]): 5.1%; ID (Mus musculus [29]): 19%; ID (Mus musculus [30]): 0.7%; ID (Mus musculus [31]): 6.5%; ID (Mus musculus [32]): 55%; ID (Mus musculus [33]): 2.9%; ID (Mus musculus [34]): 33%; ID (Mus musculus [35]): 40%; ID (Mus musculus [36]): 1.2%
Cn1ccc(C(=O)NCCCN(CCCCN(CCCNC(=O)c2ccn(C)c(=O)c2O)C(=O)c2cccc(=O)n2O)C(=O)c2cccc(=O)n2O)c(O)c1=O | 9.1% | 22% | 61% | 51% | 0.2% | 0.8% | 0.9% | 7.8% | 7.4% | 58% | 2.4% | 31% | 0.1% | 0.09% | 11% | 11% | 28% | 27% | 2.2% | 11% | ID (Mus musculus [22]): 1%
